CASP6 VEID inh: human caspase-6 inhibitors, primary screen, biochemical, VEID-R110 fluorescence, single point, set 2 | P55212 | purified caspase-6, Z-VEID-R110 cleavage fluorescence | inhibition, % at 12.5 µM | actives 0.53% (n = 350,000) | AID 686996, 2013;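 active = mean inhibition across replicates at least about 35%, with every replicate also reaching that limit, limit read from the data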
Target sequence (P55212 24-179 limits assumed): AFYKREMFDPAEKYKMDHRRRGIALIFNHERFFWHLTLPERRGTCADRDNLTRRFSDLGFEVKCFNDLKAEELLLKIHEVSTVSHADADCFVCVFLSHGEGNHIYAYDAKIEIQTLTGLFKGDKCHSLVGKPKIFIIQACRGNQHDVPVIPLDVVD
Target sequence (P55212 194-293 limits assumed): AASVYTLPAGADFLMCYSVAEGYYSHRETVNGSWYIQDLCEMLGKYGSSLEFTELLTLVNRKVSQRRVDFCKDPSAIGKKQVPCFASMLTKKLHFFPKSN
UHRF1 binding: UHRF1 methylated DNA binding inhibitors, primary screen, counter-screen for MBD2 inhibitor project, biochemical, TR-FRET, human UHRF1, single concentration. E3 ubiquitin-protein ligase UHRF1 (Homo sapiens), Q96T88. UHRF1 binding to methylated oligo. inhibition, % at 4.4 µM. actives 0.75% (n = 370,000). AID 687016, 2013; in the data active = inhibition above about 21%;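 also: UHRF1 SRA domain binding a hemimethylated CpG hairpin DNA probe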
MBD2 DNA inh: inhibitors of MBD2 binding to methylated DNA, primary screen, biochemical, TR-FRET, DNA-binding domain, human | Methyl-CpG-binding domain protein 2 (Homo sapiens), Q9UBB5 | MBD2 binding to methylated oligonucleotide | inhibition, % at 4.4 µM | actives 0.31% (n = 370,000) | AID 686964, 2013; in the data active = inhibition above about 13%
LEDGF integ inh: blockers of LEDGF/p75-dependent integrase strand transfer – biochemical, TR-FRET, high throughput, primary screen; HIV-1 integrase (with human LEDGF/p75); TR-FRET IN-LEDGF/p75 DNA integration, Eu/Cy5; inhibition, % at 3.7 µM; actives 0.64% (n = 370,000);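 active = inhibition above the screen-wide mean plus 3 SD, cut at about 13% in these data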;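 also: signal is the Cy5 over europium emission ratio at 671 and 618 nm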
TDP2 inh: human TDP2 enzyme inhibitors, primary screen, biochemical, epi absorbance, recombinant enzyme | Tyrosyl-DNA phosphodiesterase 2 (Homo sapiens), O95551 | T5PNP hydrolysis, p-nitrophenol absorbance 415 nm | inhibition, % at 12.8 µM | actives 0.34% (n = 370,000);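 active = inhibition above the mean of all tested compounds plus 3 SD, set per campaign, cut at about 25% in these data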
Target sequence (O95551 whole entry, looked up): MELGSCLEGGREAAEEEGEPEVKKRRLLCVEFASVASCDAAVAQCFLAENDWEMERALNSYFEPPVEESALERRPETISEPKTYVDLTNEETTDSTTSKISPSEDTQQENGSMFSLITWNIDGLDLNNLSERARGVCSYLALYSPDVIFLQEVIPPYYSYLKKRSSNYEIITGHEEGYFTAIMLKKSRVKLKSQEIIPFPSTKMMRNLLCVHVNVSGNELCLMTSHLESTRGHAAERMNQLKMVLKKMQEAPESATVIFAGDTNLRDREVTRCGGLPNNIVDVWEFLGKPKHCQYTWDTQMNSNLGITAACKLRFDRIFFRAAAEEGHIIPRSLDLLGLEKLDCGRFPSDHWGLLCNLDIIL
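Assay system: recombinant human TDP2 / Reagent: T5PNP substrate at 5 mM, a TopII-DNA adduct mimic / Measured by: epi absorbance from released p-nitrophenol / Evaluation: % inhibition relative to enzyme-containing and enzyme-free wells / Control set: enzyme-free and DMSO wells / Replicates: each compound tested once, singlicate / Schedule: enzyme reaction with compound for 2 h at 37 °C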
NSD2 HMT inh: NSD2 histone methyltransferase inhibitors, primary screen, biochemical, AlphaScreen, single concentration, set 2; Histone-lysine N-methyltransferase NSD2 (Homo sapiens), O96028; NSD2 peptide methylation, 120 min; inhibition, % at 12.5 µM; actives 0.54% (n = 310,000); AID 743445, 2014; in the data active = inhibition above about 50%
Numbers stand for hits; i = inactive; nt = no result given. In the library only some 1.9% were active in any assay of this set; here they are far more common.

SMILES | CASP6 VEID inh | UHRF1 binding | MBD2 DNA inh | LEDGF integ inh | TDP2 inh | NSD2 HMT inh
CSc1ccccc1NC(=O)CSc1n[nH]c(C)c1[N+](=O)[O-] | i | i | i | i | i | i
C[C@@H]1CN([C@H](C)CO)C(=O)c2ccccc2-c2ccccc2CO[C@H]1CN(C)S(=O)(=O)c1ccc(C(F)(F)F)cc1 | i | nt | nt | nt | nt | nt
C[C@@H]1CCCCO[C@@H](CN(C)C(=O)CCCN(C)C)[C@H](C)CN([C@@H](C)CO)C(=O)c2cc(NC(=O)NC3CCCCC3)ccc2O1 | i | nt | nt | nt | nt | nt
C[C@@H]1CN([C@H](C)CO)C(=O)Cc2cc(NC(=O)CCN3CCOCC3)ccc2O[C@H]1CN(C)C(=O)Nc1ccc2c(c1)OCO2 | i | nt | nt | nt | nt | nt
CCC(C)NC(=O)c1ccccc1NC(=O)Nc1ccccc1 (stereo not drawn) | nt | 27 | i | i | i | i
c1ccc(Oc2cc(-n3cncn3)ncn2)cc1 | i | i | i | i | i | i
CCCCn1c(N)c(N(CCC(C)C)C(=O)COC(=O)c2sccc2C)c(=O)[nH]c1=O | i | i | i | i | i | i
Cc1sc(NC(=O)CSc2n[nH]c(N)n2)c(C#N)c1C | 40.2 | i | i | i | i | i
Cc1ccc(CN(C)C(=O)c2cccc(S(=O)(=O)N3CCCC3)c2)cc1 | i | i | i | i | i | i
O=C(C=Cc1ccco1)c1cc(Cl)ccc1O | 45 | i | i | i | i | i
CC(C)Cc1cc(C(=O)Nc2ccc(F)cc2F)no1 | i | 24 | i | i | i | nt
COc1ccccc1/C=C/C=N/n1c(C)nnc1C | i | 68 | i | i | i | i
CC(C)OCCCNC(=S)NNC(=O)C(c1ccccc1)c1ccccc1 | i | 22.0 | i | i | i | i
C[C@H](CO)N1C[C@H](C)[C@H](CN(C)C)Oc2ccc(NC(=O)CCCN(C)C)cc2C1=O | i | nt | nt | nt | nt | nt
COc1ccc(N2CCN(C(=O)c3cc4c(s3)-c3ccccc3S(=O)(=O)C4)CC2)cc1 | i | 22.3 | i | i | i | i
N=c1n(CCCOc2ccccc2Cl)c2ccccc2n1CC(N)=O | i | 25 | i | i | i | nt
OC(CC#CCN1CCCC1)(c1ccccc1)c1ccccc1 | i | 22.1 | i | i | i | i
OC[C@@H]1[C@@H](c2ccc(-c3ccccc3)cc2)[C@@H]2CN(Cc3cncnc3)CCCCN12 | i | nt | nt | nt | nt | nt
O=c1/c(=C/c2ccccn2)sc2n1CN(c1ccccc1)CN=2 | nt | i | i | i | i | i
Clc1ccc(-c2ccc(C=Nc3ccc(N4CCOCC4)cc3)o2)c(Cl)c1 | i | i | i | i | i | i
O=C(Cc1ccncc1)N1CC[C@H]2[C@H](CO)Nc3ccc(-c4ccccc4)cc3[C@H]21 | i | nt | nt | nt | nt | nt
CSc1ccccc1NC(=O)NCCCl | i | 22 | i | i | i | i
CCNC(=O)C[C@@H]1CC[C@H]2[C@@H](COC[C@H](O)CN2Cc2ccc(Cl)c(Cl)c2)O1 | i | nt | nt | nt | nt | nt
CNC(=O)CSc1nc2nn(-c3ccccc3)c(=O)c-2c2n1CCCCC2 | i | nt | nt | nt | nt | i
CN1CCN(c2nc3c(c(=O)n(C)c(=O)n3C)n2Cc2ccc(Cl)cc2)CC1 | i | i | i | i | i | i
SMILES | CASP6 VEID inh | UHRF1 binding | MBD2 DNA inh | LEDGF integ inh | TDP2 inh | NSD2 HMT inh
CN1C(=O)c2cc(NC(=O)NC3CCCC3)ccc2OC[C@@H]2O[C@H](CC(=O)NCC3CC3)CC[C@H]21 | i | nt | nt | nt | nt | nt
C[C@H](O)[C@@H]1C(=O)N2CCc3c([nH]c4ccccc34)[C@@H]2C[C@@H]1N(C)C(=O)Nc1cccc2ccccc12 | 82 | i | i | i | i | nt
Cc1ccc(-c2nc(C(Cl)Cl)c3ccccc3n2)cc1 | i | 47 | i | i | i | i
CC1=NN(c2ccc(C)cc2C)C(=O)C1C(c1cccc(O)c1)C1C(=O)N(c2ccc(C)cc2C)N=C1C (stereo not drawn) | nt | i | i | i | 70.6 | nt
OCC1(Cc2ccc(Cl)cc2)CCN(CCCc2ccccc2)CC1 | i | i | i | i | i | i
Cc1cc2c(NC(=O)Nc3ccc(F)cc3)cccc2nn1 | 68 | i | i | i | i | i
COc1ccc(C#Cc2ccc3c(c2)O[C@@H](CN(C)C(=O)c2ccccn2)[C@@H](C)CN([C@H](C)CO)S3(=O)=O)cc1 | i | nt | nt | nt | nt | nt
Cc1ccc(Nc2nc(C)c3c(n2)CC(C)CC3=O)c(C)c1 (stereo not drawn) | i | 28.4 | i | i | i | i
C/C(=N\N=C(N)N)c1ccc(Cl)cc1Cl | i | 38 | i | i | i | i
COc1cccc(C(C2=C(O)CC(C)(C)CC2=O)C2C(=O)CC(C)(C)CC2=O)c1 (stereo not drawn) | i | i | i | i | i | i
CCOC(=O)C1CCCN(C(=O)c2cc(Cl)ccc2Cl)C1 (stereo not drawn) | nt | 22 | i | i | i | nt
Cc1ccc(Sc2ccc(S(=O)(=O)Nc3ccc(CC(=O)O)cc3)cc2)cc1C | 41 | i | i | i | i | i
N#C/C(=C\c1ccncc1)C(=O)Nc1ccc(C(=O)O)cc1 | i | i | i | i | i | i
CCOC(=O)C1=CN(Cc2cccc(F)c2)S(=O)(=O)N(CC)C1c1ccc(Br)cc1F (stereo not drawn) | i | 21.2 | i | i | i | nt
Cc1ccc(S(=O)(=O)NCC[C@H]2CC[C@@H](NC(=O)C3CCOCC3)[C@H](CO)O2)cc1 | i | nt | nt | nt | nt | nt
Cc1ccc2occ(C(c3nnnn3Cc3ccccc3)N3CCOCC3)c(=O)c2c1 (stereo not drawn) | nt | i | i | i | i | 67
COc1ccc(CNC(=S)Nc2ccc(S(N)(=O)=O)cc2)cc1 | i | i | i | i | 43.4 | i
C#CCN1[C@H](/C=C/C2CC2)[C@H](Cc2ccccc2)OC(=O)[C@@H]1Cc1ccccc1 | i | nt | nt | nt | nt | nt
C/C(CC(=O)Nc1ccc(N(C)C)cc1)=N\NC(=O)Cc1csc(N)n1 | nt | i | i | 21 | i | i
S=C(NCCCN1CCOCC1)Nc1ccc(Cl)cc1 | i | i | i | i | i | i
C[C@H]1CN([C@@H](C)CO)C(=O)c2c(c3ccccc3n2C)-c2ccccc2CO[C@H]1CN(C)C(=O)CCC(F)(F)F | i | nt | nt | nt | nt | nt
Cc1ccc(S(=O)(=O)N/N=C\c2ccc(C)o2)cc1 | 40.6 | i | i | i | i | i

Screening data from PubChem.
